Data as given in ChEMBL document CHEMBL4052591, “Evaluation of Jatrophane Esters from Euphorbia spp. as Modulators of Candida albicans Multidrug Transporters” (2017).
Activity calls are given as the source filed them. The rule behind the calls is not given here.

Legend:
Candida albicans [1] = test: Inhibition of Candida albicans CDR1 transporter expressed in Saccharomyces cerevisiae AD cells assessed as nile red accumulation at 70 uM after 30 mins by flow cytometric analysis relative to control; assay type: cell-based
Method in brief: (§1)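 S. cerevisiae AD strains overexpressing CaCdr1p (AD-CDR1) or CaMdr1p (AD-MDR1) were grown at 30 °C from OD600 0.1 to 0.25. They were resuspended as a 5% suspension in YEPD:water 1:2. Nile Red (7 μM final) was given ± inhibitor (70 μM) for 30 min at 30 °C. Accumulation was read by flow cytometry on 10 000 cells. Means ± SD, three independent experiments.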

Candida albicans [2] = test: Inhibition of Candida albicans MDR1 transporter expressed in Saccharomyces cerevisiae AD cells assessed as nile red dye accumulation at 70 uM after 30 mins by flow cytometric analysis relative to control; assay type: cell-based; method in brief: as §1

Row | Compound | inhibition (Candida albicans [1]) | inhibition (Candida albicans [2])
1 | C=C1[C@@H](OC(=O)C(C)C)[C@H]2[C@@H](O)[C@](C)(OC(C)=O)C[C@]2(O)C(=O)[C@@H](C)/C=C/C(C)(C)[C@H](OC(C)=O)[C@H](OC(C)=O)[C@H]1OC(=O)c1ccccc1 | inactive | inactive
2 | C=C1[C@@H](OC(C)=O)[C@H]2[C@@H](OC(C)=O)[C@](C)(OC(=O)c3cccnc3)C[C@]2(O)C(=O)[C@@H](C)/C=C/C(C)(C)[C@H](OC(=O)c2cccnc2)[C@H](OC(C)=O)[C@H]1OC(=O)c1ccccc1 | inactive | inactive
3 | C=C1[C@@H](OC(=O)c2ccccc2)[C@H]2[C@@H](O)[C@](C)(OC(C)=O)C[C@]2(O)C(=O)[C@@H](C)/C=C/C(C)(C)[C@H](OC(C)=O)[C@H](O)[C@H]1OC(=O)c1ccccc1 | inactive | inactive
4 | CC(=O)O[C@H]1[C@@H](OC(C)=O)C(C)(C)/C=C/[C@@](C)(O)C(=O)[C@@]2(OC(C)=O)C[C@@](C)(OC(C)=O)[C@H](OC(C)=O)[C@@H]2[C@H]2OC(=O)CC[C@@]2(OC(C)=O)[C@@H]1OC(=O)C(C)C | inactive | inactive
5 | C=C1[C@@H](OC(=O)C(C)C)[C@H]2[C@@H](OC(=O)C(C)C)[C@](C)(OC(C)=O)C[C@]2(O)C(=O)[C@@H](C)/C=C/C(C)(C)[C@H](OC(C)=O)[C@H](OC(C)=O)[C@H]1OC(=O)c1ccccc1 | inactive | inactive
6 | C=C1[C@@H](OC(C)=O)[C@H]2[C@@H](OC(C)=O)[C@](C)(OC(C)=O)C[C@]2(OC(C)=O)C(=O)[C@H](C)/C=C/C(C)(C)C(=O)[C@H](OC(=O)/C(C)=C/C)[C@H]1OC(C)=O | inactive | inactive
7 | C=C1[C@@H](OC(=O)c2ccccc2)[C@H]2[C@@H](O)[C@](C)(OC(C)=O)C[C@]2(O)C(=O)[C@@H](C)/C=C/C(C)(C)[C@H](OC(C)=O)[C@H](OC(C)=O)[C@H]1OC(=O)c1ccccc1 | inactive | inactive
8 | C=C1[C@@H](OC(=O)C(C)C)[C@H]2[C@@H](OC(C)=O)[C@](C)(OC(C)=O)C[C@]2(O)C(=O)[C@@H](C)/C=C/C(C)(C)[C@H](OC(C)=O)[C@H](OC(C)=O)[C@H]1OC(=O)c1ccccc1 | inactive | inactive
9 | C=C1[C@@H](OC(C)=O)[C@H]2[C@@H](OC(=O)c3ccccc3)[C@@H](C)C[C@]2(O)[C@H](O)[C@H](C)/C=C/C(C)(C)C(=O)[C@H](OC(C)=O)[C@H]1OC(C)=O | inactive | inactive
10 | CC(=O)O[C@H]1[C@@H](OC(C)=O)C(C)(C)/C=C/[C@@](C)(O)C(=O)[C@@]2(O)C[C@@](C)(OC(C)=O)[C@H](OC(C)=O)[C@@H]2[C@H]2OC(=O)CC[C@@]2(OC(=O)C(C)C)[C@@H]1OC(=O)C(C)C | inactive | inactive
11 | C=C1[C@@H](OC(C)=O)[C@H]2[C@@H](OC(C)=O)[C@](C)(OC(C)=O)C[C@]2(OC(C)=O)C(=O)[C@H](C)/C=C/C(C)(C)C(=O)[C@H](OC(=O)c2ccccc2)[C@H]1OC(C)=O | inactive | inactive
12 | C=C1[C@@H](OC(=O)c2ccccc2)[C@H]2[C@@H](OC(C)=O)[C@](C)(O)C[C@]2(O)C(=O)[C@@H](C)/C=C/C(C)(C)[C@H](OC(C)=O)[C@H](OC(C)=O)[C@H]1OC(=O)c1cccnc1 | inactive | inactive
13 | C=C1[C@@H](OC(C)=O)[C@H]2[C@@H](OC(=O)c3ccccc3)[C@@H](C)C[C@]2(O)[C@H](OC(C)=O)[C@H](C)/C=C/[C@@](C)(CO)C(=O)[C@H](O)[C@H]1OC(C)=O | inactive | inactive
14 | C=C1[C@@H](OC(C)=O)[C@H]2[C@@H](OC(C)=O)[C@](C)(O)C[C@]2(OC(C)=O)C(=O)[C@H](C)/C=C/C(C)(C)C(=O)[C@H](OC(=O)c2ccccc2)[C@H]1OC(C)=O | inactive | inactive
15 | CC(=O)O[C@H]1[C@@H](OC(C)=O)C(C)(C)/C=C/[C@H](C)C(=O)[C@@]2(OC(C)=O)C[C@@](C)(OC(C)=O)[C@H](O)[C@@H]2[C@H]2OC(=O)CC[C@@]2(OC(C)=O)[C@@H]1OC(=O)C(C)C | inactive | inactive
16 | C=C1[C@@H](OC(C)=O)[C@H]2[C@@H](OC(C)=O)[C@](C)(OC(=O)c3cccnc3)C[C@]2(OC(C)=O)C(=O)[C@@H](C)/C=C/C(C)(C)[C@H](OC(=O)c2cccnc2)[C@H](OC(C)=O)[C@H]1OC(=O)C(C)C | inactive | inactive
17 | C=C1[C@@H](OC(=O)C(C)C)[C@H]2[C@@H](OC(C)=O)[C@](C)(O)C[C@]2(O)C(=O)[C@@H](C)/C=C/C(C)(C)[C@H](OC(C)=O)[C@H](OC(C)=O)[C@H]1OC(=O)c1ccccc1 | inactive | inactive
18 | C=C1[C@@H](OC(C)=O)[C@H]2[C@@H](OC(C)=O)[C@](C)(OC(C)=O)C[C@]2(OC(C)=O)C(=O)[C@H](C)/C=C/C(C)(C)C(=O)[C@H](OC(C)=O)[C@H]1OC(C)=O | inactive | inactive
19 | C=C1[C@@H](OC(=O)C(C)C)[C@H]2[C@@H](OC(C)=O)[C@](C)(OC(=O)c3cccnc3)C[C@]2(O)C(=O)[C@@H](C)/C=C/C(C)(C)[C@H](OC(=O)c2cccnc2)[C@H](OC(C)=O)[C@H]1OC(=O)c1ccccc1 | inactive | inactive
20 | C=C1[C@@H](OC(C)=O)[C@H]2[C@@H](OC(=O)c3ccccc3)[C@@H](C)C[C@]2(O)[C@H](O)[C@H](C)/C=C/C(C)(C)C(=O)[C@H](O)[C@H]1OC(C)=O | inactive | inactive
21 | C=C1[C@@H](OC(C)=O)[C@H]2[C@@H](OC(C)=O)[C@](C)(OC(=O)c3cccnc3)C[C@]2(OC(C)=O)C(=O)[C@@H](C)/C=C/C(C)(C)[C@H](OC(=O)c2cccnc2)[C@H](OC(C)=O)[C@H]1OC(=O)c1ccccc1 | inactive | inactive
22 | C=C1CCC2[C@@H](/C=C(\C)C(=O)[C@@]3(OC(C)=O)C[C@H](C)[C@H](OC(C)=O)[C@@H]3[C@H]1OC(C)=O)C2(C)C (single isomer, unassigned) | inactive | inactive
23 | C=C1[C@@H](OC(=O)C(C)C)[C@H]2[C@@H](OC(=O)c3ccccc3)[C@](C)(OC(C)=O)C[C@]2(O)C(=O)[C@@H](C)/C=C/C(C)(C)[C@H](OC(C)=O)[C@H](OC(C)=O)[C@H]1OC(=O)C(C)C | inactive | inactive
24 | C=C1[C@@H](OC(C)=O)[C@H]2[C@@H](OC(C)=O)[C@](C)(O)C[C@]2(OC(C)=O)C(=O)[C@H](C)/C=C/C(C)(C)C(=O)[C@H](OC(=O)/C(C)=C/C)[C@H]1OC(C)=O | inactive | inactive
25 | C=C1[C@@H](OC(C)=O)[C@H]2[C@@H](OC(C)=O)[C@](C)(O)C[C@]2(OC(C)=O)C(=O)[C@H](C)/C=C/C(C)(C)C(=O)[C@H](OC(=O)C(C)C)[C@H]1OC(C)=O | inactive | inactive
26 | C=C1[C@@H](OC(=O)C(C)C)[C@H]2[C@@H](OC(C)=O)[C@@H](C)C[C@]2(O)C(=O)[C@@H](C)/C=C/C(C)(C)[C@H](OC(C)=O)[C@H](OC(C)=O)[C@H]1OC(=O)c1ccccc1 | inactive | inactive
